pIC50: −log10 of the molar value. The source made the active and inactive calls. No cut-off for these calls is given here.
Columns and labels:
[1] = target: T1, Bile acid receptor (Homo sapiens) (UniProt Q96RI1); assay: Inhibition of GW4064-induced transactivation of FXR (unknown origin) expressed in HEK293T cells at 40 uM after 16 hrs by beta-lactamase reporter gene assay relative to control; assay type: cell-based; conditions: HEK-293T
T1 sequence (whole entry): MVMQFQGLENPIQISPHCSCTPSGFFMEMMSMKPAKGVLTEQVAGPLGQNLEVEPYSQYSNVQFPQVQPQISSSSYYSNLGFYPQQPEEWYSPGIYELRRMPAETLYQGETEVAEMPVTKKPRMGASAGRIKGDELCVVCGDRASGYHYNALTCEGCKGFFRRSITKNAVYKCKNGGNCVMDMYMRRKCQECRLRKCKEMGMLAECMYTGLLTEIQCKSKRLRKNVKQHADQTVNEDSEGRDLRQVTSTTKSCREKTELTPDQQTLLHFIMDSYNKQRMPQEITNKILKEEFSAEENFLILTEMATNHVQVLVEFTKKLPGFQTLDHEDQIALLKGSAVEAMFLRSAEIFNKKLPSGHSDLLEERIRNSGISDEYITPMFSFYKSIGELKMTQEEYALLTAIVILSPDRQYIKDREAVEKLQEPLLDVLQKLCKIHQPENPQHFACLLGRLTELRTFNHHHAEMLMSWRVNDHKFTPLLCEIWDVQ

[2] = target: T1, Bile acid receptor (Homo sapiens); assay: Antagonist activity at human GST-tagged FXR at 164 nM after 20 mins by TR-FRET assay relative to control
[3] = target: T1, Bile acid receptor (Homo sapiens); assay: Agonist activity at human FXR
[4] = Cytotoxicity against HEK293T cells expressing FXR and beta-lactamase genes assessed as inhibition of cell viability at 40 uM after 16 hrs by CellTiter-Glo luminescent assay relative to control; assay type: cell-based, HEK-293T; conditions: human, read-out: INH
How it was run: (§1)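 Viability run alongside the agonist assay in the same GeneBLAzer FXR HEK 293T cells: 20,000 cells/well in phenol red-free DMEM with 2% charcoal/dextran-treated FBS, 0.5% DMSO, 16 h at 37°C. Cooled 20 min, then CellTiter-Glo added for 20 min in dark; luminescence read.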

[5] = target: T1, Bile acid receptor (Homo sapiens); assay: Ratio of E16 IC50 to compound IC50 for human GST-tagged FXR after 20 mins by TR-FRET assay
[6] = target: T1, Bile acid receptor (Homo sapiens); assay: Agonist activity at FXR (unknown origin) expressed in HEK293T cells after 16 hrs by beta-lactamase reporter gene assay relative to control; assay type: cell-based; conditions: HEK-293T
[7] = target: T1, Bile acid receptor (Homo sapiens); assay: Antagonist activity at human GST-tagged FXR at 40 uM after 20 mins by TR-FRET assay relative to control
[8] = target: T1, Bile acid receptor (Homo sapiens); assay: Inhibition of GW4064-induced transactivation of FXR (unknown origin) expressed in HEK293T cells at 1 uM after 16 hrs by beta-lactamase reporter gene assay relative to control; assay type: cell-based; conditions: HEK-293T
[9] = target: T1, Bile acid receptor (Homo sapiens); assay: Antagonist activity at human GST-tagged FXR at 13.3 uM after 20 mins by TR-FRET assay relative to control
[10] = target: T1, Bile acid receptor (Homo sapiens); assay: Antagonist activity at human GST-tagged FXR at 493 nM after 20 mins by TR-FRET assay relative to control
[11] = target: T1, Bile acid receptor (Homo sapiens); assay: Antagonist activity at human GST-tagged FXR at 4.4 uM after 20 mins by TR-FRET assay relative to control
[12] = Cytotoxicity against HEK293T cells expressing FXR and beta-lactamase genes assessed as inhibition of cell viability at 4.4 uM after 16 hrs by CellTiter-Glo luminescent assay relative to control; assay type: cell-based, HEK-293T; conditions: human, read-out: INH; how it was run: as §1
[13] = target: T1, Bile acid receptor (Homo sapiens); assay: Antagonist activity at human GST-tagged FXR at […] nM after 20 mins by TR-FRET assay relative to control
Bile acid receptor [14] = target: T2, Bile acid receptor (Homo sapiens, UniProt Q96RI1); assay: Antagonist activity at human GST-tagged FXR after 20 mins by TR-FRET assay
T2 sequence (Q96RI1 whole entry): T1 sequence (whole entry)

Bile acid receptor [15] = target: T2, Bile acid receptor; assay: Inhibition of GW4064-induced transactivation of FXR (unknown origin) expressed in HEK293T cells after 16 hrs by beta-lactamase reporter gene assay; assay type: cell-based, HEK-293T

Row | inhibition [1] [%] | Activity [3] | Activity [6] | SMILES | cytotoxicity at 16 h, 40 µM [4] [%] | further results
1 | 97.6 |  | inactive | COc1cccc(Cn2cc(C(=O)Nc3ccc(C)c(S(=O)(=O)N4CCOCC4)c3)c(-c3ccc(C(F)(F)F)cc3)n2)c1 | < 5 | inhibition [2]: 109%
2 | 72 |  | inactive | Cc1ccc(-c2nn(-c3ccc(F)cc3)cc2C(=O)Nc2ccc(C)c(S(=O)(=O)N3CCOCC3)c2)cc1 | 18.5 | Ratio IC50 [5]: 3; inhibition [10]: 95%
3 | 97.8 |  | inactive | COc1cccc(-c2nn(C(C)C)cc2C(=O)Nc2ccc(C)c(S(=O)(=O)N3CCOCC3)c2)c1 |  | inhibition [9]: 150%; cytotoxicity at 16 h, 4.4 µM [12]: 10.8%
4 | 77.2 | inactive |  | Cc1ccc(-c2nn(-c3ccccc3)cc2C(=O)Nc2ccc(C)c(S(=O)(=O)N3CCOCC3)c2)cc1 | 17.9 | inhibition [2]: 100%
5 | 27 | inactive |  | COc1ccc(-c2nn(-c3ccccc3)cc2C(=O)Nc2cc(S(=O)(=O)N3CCOCC3)ccc2N2CCOCC2)cc1 | < 5 | inhibition [13]: 11.6%
6 | 86.4 |  | inactive | Cc1ccc(-c2nn(C(C)C)cc2C(=O)N(C)c2ccc(C)c(S(=O)(=O)N3CCOCC3)c2)cc1 | 15 | inhibition [7]: 133%; inhibition [8]: inactive
7 | 84.4 |  | inactive | Cc1ccc(-c2nn(Cc3ccc4ccccc4c3)cc2C(=O)Nc2ccc(C)c(S(=O)(=O)N3CCOCC3)c2)cc1 |  | inhibition [2]: 97.8%; cytotoxicity at 16 h, 4.4 µM [12]: 7.9%
8 | 66.9 | inactive |  | Cc1cccc(-n2ncc(C(=O)Nc3cccc(S(=O)(=O)N4CCOCC4)c3)c2C)c1 | < 5 | pIC50 (Bile acid receptor [14]): 5.18; inhibition [9]: 85.1%; pIC50 (Bile acid receptor [15]): 4.53
9 | 99 | inactive |  | Cc1ccc(NC(=O)c2c(C)nn(-c3ccccc3)c2C)cc1S(=O)(=O)N1CCOCC1 | 47.4 | pIC50 (Bile acid receptor [14]): 5.48; inhibition [9]: 70.6%; pIC50 (Bile acid receptor [15]): 4.93
10 | 100 |  | inactive | Cc1ccc(NC(=O)c2cn(C(C)C)nc2-c2ccc(C(F)(F)F)cc2)cc1S(=O)(=O)N1CCOCC1 | 19.5 | inhibition [11]: 133%
11 | 42.6 | inactive |  | O=C(Nc1cccc(S(=O)(=O)N2CCOCC2)c1)c1cn(-c2ccccc2)nc1-c1ccc(F)cc1 | 16.3 | inhibition [10]: 53.3%
12 | 80.3 | inactive |  | O=C(Nc1ccc(F)c(S(=O)(=O)N2CCOCC2)c1)c1cnn(-c2ccccc2)c1 | 27.4 | pIC50 (Bile acid receptor [14]): 5.08; inhibition [9]: 83.8%; pIC50 (Bile acid receptor [15]): 5.03
13 | 62.5 |  | inactive | COCCc1nn(C(C)C)cc1C(=O)Nc1ccc(C)c(S(=O)(=O)N2CCOCC2)c1 | < 5 | inhibition [7]: 98.2%
14 | 93.4 |  | inactive | Cc1ccc(-c2nn(Cc3cccc(C(F)(F)F)c3)cc2C(=O)Nc2ccc(C)c(S(=O)(=O)N3CCOCC3)c2)cc1 | < 5 | inhibition [2]: 99.2%

The remaining lines, values behind:

Row | SMILES | inhibition [1] [%] | Activity [3] | Activity [6] | cytotoxicity at 16 h, 40 µM [4] [%] | further results
15 | O=C(Nc1ccc(S(=O)(=O)N2CCOCC2)cc1)c1cn(-c2ccccc2)nc1-c1ccc(F)cc1 | 34.7 | inactive |  | < 5 | inhibition [2]: 21.2%
16 | C[C@H](CCC(=O)O)[C@H]1CC[C@H]2[C@@H]3CC[C@@H]4C[C@H](O)CC[C@]4(C)[C@H]3CC[C@]12C [LITHOCHOLIC ACID] |  |  |  | < 5 | 
17 | Cc1ccc(-c2nn(-c3ccc(Cl)cc3Cl)cc2C(=O)Nc2ccc(C)c(S(=O)(=O)N3CCOCC3)c2)cc1 | 89.9 |  | inactive | < 5 | inhibition [2]: 120%; Ratio IC50 [5]: 3
18 | Cc1ccc(-c2nn(-c3cccc(Cl)c3)cc2C(=O)Nc2ccc(C)c(S(=O)(=O)N3CCOCC3)c2)cc1 | 60.6 |  | inactive | < 5 | inhibition [2]: 99.3%; Ratio IC50 [5]: 3
19 | COc1cccc(Cn2cc(C(=O)N(C)c3ccc(C)c(S(=O)(=O)N4CCOCC4)c3)c(-c3cccc(OC)c3)n2)c1 | 23.8 |  | inactive | 19.7 | inhibition [7]: 69.7%; inhibition [8]: inactive
20 | Cc1ccc(NC(=O)c2cnn(-c3cccnc3)c2)cc1S(=O)(=O)N1CCOCC1 | 16.1 | inactive |  | 27.9 | inhibition [9]: 18.8%
21 | Cc1ccc(-c2nn(-c3ccccc3)cc2C(=O)Nc2cccc(S(=O)(=O)N3CCOCC3)c2)cc1 | 32.8 | inactive |  | 5.4 | inhibition [10]: 27.5%
22 | Cc1ccc(-c2nn(C(C)C)cc2C(=O)Nc2ccc(C)c(S(=O)(=O)N3CCOCC3)c2)cc1 | 99.1 |  | inactive | < 5 | inhibition [11]: 131%
23 | COc1cccc(Cn2cc(C(=O)Nc3ccc(C)c(S(=O)(=O)N4CCOCC4)c3)c(C(C)C)n2)c1 | 99.2 |  | inactive | < 5 | inhibition [11]: 101%
24 | Cc1ccc(-c2nn(C(C)C)cc2CNc2ccc(C)c(S(=O)(=O)N3CCOCC3)c2)cc1 | 36.8 |  | inactive | 10.5 | inhibition [9]: 99.5%; inhibition [8]: inactive
25 | Cc1ccc(-c2nn(-c3cccc(C(F)(F)F)c3)cc2C(=O)Nc2ccc(C)c(S(=O)(=O)N3CCOCC3)c2)cc1 | 54.8 |  | inactive | 7.3 | inhibition [2]: 77.5%; Ratio IC50 [5]: 3
26 | O=C(Nc1ccc(S(=O)(=O)N2CCOCC2)cc1)c1cn(-c2ccccc2)nc1-c1ccccc1 | 18.6 | inactive |  | 7.4 | inhibition [10]: 12.7%
27 | O=C(Nc1ccc(S(=O)(=O)N2CCOCC2)cc1)c1cn(-c2ccccc2)nc1-c1ccc(Cl)cc1 | 20.6 | inactive |  | < 5 | inhibition [13]: 17.8%
28 | COc1cccc(Cn2cc(CNc3ccc(C)c(S(=O)(=O)N4CCOCC4)c3)c(C(C)C)n2)c1 | 64.8 |  | inactive | 13.9 | inhibition [11]: 72.5%; inhibition [8]: inactive
29 | COc1cccc(Cn2cc(C(=O)Nc3ccc(C)c(S(=O)(=O)N4CCOCC4)c3)c(-c3cccc(OC)c3)n2)c1 | 89.4 |  | inactive | < 5 | inhibition [10]: 114%
30 | Cc1ccc(NC(=O)c2cnn(-c3ccccc3)c2C(F)(F)F)cc1S(=O)(=O)N1CCOCC1 | 101 | inactive |  | 51.3 | pIC50 (Bile acid receptor [14]): 6.00; inhibition [9]: 99.8%; pIC50 (Bile acid receptor [15]): 4.93
31 | O=C(Nc1cccc(S(=O)(=O)N2CCOCC2)c1)c1cn(-c2ccccc2)nc1-c1ccccc1 | 54.9 | inactive |  | 7.1 | inhibition [10]: 44.4%
32 | COCCc1nn(Cc2cccc(OC)c2)cc1C(=O)Nc1ccc(C)c(S(=O)(=O)N2CCOCC2)c1 | 95.9 |  | inactive | < 5 | inhibition [9]: 114%
33 | Cc1ccc(-c2nn(CCCCO)cc2C(=O)Nc2ccc(C)c(S(=O)(=O)N3CCOCC3)c2)cc1 | 97.6 |  | inactive | 5.9 | inhibition [10]: 89.3%
34 | CC(C)c1onc(-c2c(Cl)cccc2Cl)c1COc1ccc(/C=C/c2cccc(C(=O)O)c2)c(Cl)c1 |  |  |  | < 5 | 
35 | O=C(Nc1cccc(S(=O)(=O)N2CCOCC2)c1)c1cn(-c2ccccc2)nc1-c1ccc(Cl)cc1 | 38.8 | inactive |  | < 5 | inhibition [13]: 36.9%
